The source made the active and inactive calls. The calls are words filed in the database; no cut-off is given here.
Key:
[1] = molecular target: GABA-A receptor; anion channel; experiment: (§1) Displacement of [3H]flunitrazepam from GABA-A benzodiazepine receptor of rat cortical membranes; assay type: cell membranes, Membrane
In short: (§2)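 Rat membranes incubated 60 min at 4 °C with [3H]flunitrazepam, 50 µg membrane protein and graded test drug in 200 µL containing NaCl, 10 mM Hepes/Tris pH 7.4 and 1 mM MgCl2; bound ligand separated by rapid filtration on GF/B; mean affinity, SE ≤10% of mean.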

[2] = molecular target: T1, GABA-A receptor; anion channel (Rattus norvegicus) (UniProt O09028+P15431+P18506+P18508+P19969+P20236+P23574+P23576+P28471+P28473+P30191+P62813+P63079+P63138+Q91ZM7+Q9ES14); experiment: Shift in [35S]TBPS binding to GABA-A Benzodiazepine receptor of rat brain membrane
[3] = test system: Rattus norvegicus; experiment: In vivo efficacy evaluated for ability to antagonize metrazole induced clonic convulsions in rat after ip injection; assay type: functional
[4] = molecular target: T2, GABA-A receptor; alpha-1/beta-2/gamma-2 (Homo sapiens) (UniProt P14867+P47870+P18507); experiment: (§3) In vitro GABA-mediated chloride current in A293 cells expressing GABA-A benzodiazepine receptor alpha-1-beta-2-gamma-2 subunits at 5 uM; assay type: functional, cell-based; settings: HEK293
[5] = molecular target: T1, GABA-A receptor; anion channel (Rattus norvegicus); experiment: as §1; assay type: cell membranes; set-up: concentration or dose not given beside the values; settings: Membrane, concentration not given here; in short: as §2
[6] = molecular target: T2, GABA-A receptor; alpha-1/beta-2/gamma-2 (Homo sapiens); experiment: as §3; assay type: functional, cell-based; settings: HEK293; remark: listed apart in the source
[7] = organism: Mus musculus; experiment: Ability to antagonize the muscle relaxation effect in mice caused by a benzodiazepine full agonist, triazolam.; assay type: functional
In short: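 Muscle relaxation induced by triazolam; test compound and triazolam given separately, traction scored 30 min after dosing; ED50 for blocking the relaxant effect.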

[8] = test system: Mus musculus; experiment: In vivo efficacy is evaluated by percent control of cerebellar GMP levels in (drug+stress) treated mice/mice under stress; assay type: functional; set-up: concentration or dose not given beside the values
In short: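 Male CF-1 mice given drug orally in vehicle 122 before electric footshock stress, controls given vehicle (1 mL/100 g); killed 30 min after treatment; cerebellum homogenized in 1% perchloric acid, iced 30 min, boiled 5 min, spun 17000g 20 min; supernatant cGMP by radioimmunoassay, expressed as % of stress control.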

[9] = test system: Mus musculus; experiment: In vivo acute electroshock physical dependence activity in mice; Not active.; assay type: functional, organism-based

Ki [1] | Shift [2] | Change in Cl- current [4] | inhibition [5] | Change in Cl- current [6] | Compound | ED50 [3] | ED50 [7] | Control [8] | Acute electroshock activity [9]
4.11 nM | 0.04 | 0.35 | – | – | CC(C)(C)OC(=O)c1ncn2c1CN(C(=O)N1CCNCC1)c1ccccc1-2.Cl | > 50 mg/kg | – | – | –
30.1 nM | 0.33 | 0.3 | 4% | 0.5 | CC(C)(C)OC(=O)c1ncn2c1CN(C(=O)N1CC3CC1CN3)c1cc(Cl)ccc1-2 (stereo not drawn) | > 50 mg/kg | – | – | inactive
5.25 nM | 0.15 | – | – | 0.09 | CN(C)C(=O)N1Cc2c(C(=O)OC(C)(C)C)ncn2-c2ccccc21 | > 50 mg/kg | – | – | –
9.15 nM | 0.68 | 2.1 | 26% | 2 | CN1C2CCC1CN(C(=O)N1Cc3c(C(=O)OC(C)(C)C)ncn3-c3ccc(Cl)cc31)C2 | 29.7 mg/kg | > 30 mg/kg | – | –
5.13 nM | 0.56 | 0.5 | 62% | 0.05 | C[C@@H]1CN(C(=O)N2Cc3c(C(=O)OC(C)(C)C)ncn3-c3ccc(Cl)cc32)C[C@@H](C)N1 | 1.3 mg/kg | > 30 mg/kg | – | –
14.7 nM | 0.3 | 0.55 | – | 0.4 | Cc1ccc2c(c1)N(C(=O)N1CCNCC1)Cc1c(C(=O)OC(C)(C)C)ncn1-2 | 21 mg/kg | > 30 mg/kg | – | –
37.8 nM | 0.67 | 0.5 | 19% | 0 | C[C@@H]1CN(C(=O)N2Cc3c(C(=O)OC(C)(C)C)ncn3-c3ccc(Cl)cc32)C[C@H](C)N1CC(F)(F)F | 42 mg/kg | > 30 mg/kg | – | inactive
4.18 nM | 0.76 | – | 8% | 0.9 | C[C@@H]1CN(C(=O)N2Cc3c(C(=O)OC(C)(C)C)ncn3-c3ccc(Cl)cc32)C[C@H](C)N1S(C)(=O)=O.ClCCl | > 50 mg/kg | > 30 mg/kg | – | inactive
4.03 nM | 0.07 | 0.68 | 55% | 0.48 | C[C@@H]1NCCN(C(=O)N2Cc3c(C(=O)OC(C)(C)C)ncn3-c3ccc(Cl)cc32)[C@H]1C | 17.7 mg/kg | 35 mg/kg | – | –
3.04 nM | -0.018 | 0.5 | 82% | 0 | C[C@@H]1CN(C(=O)N2Cc3c(C(=O)OC(C)(C)C)ncn3-c3ccccc32)C[C@H](C)N1 | > 50 mg/kg | > 30 mg/kg | 94% | –
3.03 nM | -0.01 | 0.33 | 13% | 0 | CC1(C)CN(C(=O)N2Cc3c(C(=O)OC(C)(C)C)ncn3-c3ccc(Cl)cc32)CCN1 | > 50 mg/kg | > 30 mg/kg | – | inactive
4.89 nM | 0.68 | 1.6 | 11% | 1 | CN1CC2CC1CN2C(=O)N1Cc2c(C(=O)OC(C)(C)C)ncn2-c2ccc(Cl)cc21 (stereo not drawn) | 7.4 mg/kg | > 30 mg/kg | – | –
37.1 nM | 0.68 | 0.7 | 24% | 0.8 | C[C@@H]1CN(C(=O)N2Cc3c(C(=O)OC(C)(C)C)ncn3-c3ccc(C(F)(F)F)cc32)C[C@@H](C)N1 | 4.4 mg/kg | > 30 mg/kg | 92% | –
28.2 nM | 0.05 | – | 44% | 0.29 | C[C@@H]1CN(C(=O)N2Cc3c(C(=O)OC(C)(C)C)ncn3-c3cccc(Cl)c32)C[C@H](C)N1 | > 50 mg/kg | > 30 mg/kg | 95% | –
6.67 nM | -0.82 | 0.5 | – | -0.1 | C[C@@H]1CN(C(=O)N2Cc3c(C(=O)OC(C)(C)C)ncn3-c3ccccc32)C[C@H](C)N1C | > 50 mg/kg | – | – | –
3.99 nM | -0.02 | 0.4 | – | 0 | CC(C)(C)OC(=O)c1ncn2c1CN(C(=O)N1CCNCC1)c1cc(Cl)ccc1-2 | > 50 mg/kg | – | – | –
2.69 nM | 0.44 | 1 | 29% | -0.1 | C[C@@H]1CN(C(=O)N2Cc3c(C(=O)OC(C)(C)C)ncn3-c3ccc(F)cc32)C[C@H](C)N1C | 35.3 mg/kg | 21.8 mg/kg | 77% | –
23.2 nM | 0.6 | 1 | 30% | 1 | C[C@@H]1CN(C(=O)N2Cc3c(C(=O)OC(C)(C)C)ncn3-c3ccc(C(F)(F)F)cc32)CCN1 | 8.9 mg/kg | > 30 mg/kg | 88% | –
250 nM | 0.54 | – | – | 0.22 | Cc1cccc2c1N(C(=O)N1C[C@@H](C)N[C@@H](C)C1)Cc1c(C(=O)OC(C)(C)C)ncn1-2 | > 50 mg/kg | – | – | –

The remaining lines, values behind:

Compound | Ki [1] | Shift [2] | Change in Cl- current [4] | inhibition [5] | Change in Cl- current [6] | ED50 [3] | ED50 [7] | Control [8] | Acute electroshock activity [9]
CC1CN(C(=O)N2Cc3c(C(=O)OC(C)(C)C)ncn3-c3ccc(Cl)cc32)C(C)CN1.O=C(O)CC(=O)O (stereo not drawn) | 7.8 nM | 0.41 | 0.3 | 71% | -0.05 | 17.6 mg/kg | > 30 mg/kg | – | –
C[C@@H]1CN(C(=O)N2Cc3c(C(=O)OC(C)(C)C)ncn3-c3ccc(F)cc32)C[C@H](C)N1 | 1.04 nM | -0.14 | 0.5 | 95% | 0 | 35.3 mg/kg | > 30 mg/kg | 74% | –
Cc1ccc2c(c1)N(C(=O)N1C[C@@H](C)N[C@H](C)C1)Cc1c(C(=O)OC(C)(C)C)ncn1-2 | 5.17 nM | 0.1 | 0.7 | 22% | 0.05 | 6.3 mg/kg | – | 49% | –
CC(C)(C)OC(=O)c1ncn2c1CN(C(=O)N1CCN(CC(F)(F)F)CC1)c1cc(Cl)ccc1-2 | 10.9 nM | 0.81 | 0.8 | 10% | 1 | > 50 mg/kg | > 30 mg/kg | – | inactive
CC1CN(C(=O)N2Cc3c(C(=O)OC(C)(C)C)ncn3-c3ccc(Cl)cc32)CC(C)N1 (stereo not drawn) | 2.35 nM | 0.41 | 0.6 | 63% | 0.8 | 10.5 mg/kg | 17.3 mg/kg | – | –
CC1CNCC(C)N1C(=O)N1Cc2c(C(=O)OC(C)(C)C)ncn2-c2ccc(F)cc21 (stereo not drawn) | 3.45 nM | 0.02 | 0.72 | 69% | 0 | 10.5 mg/kg | > 30 mg/kg | 100% | –
CC1CN(C)CC(C)N1C(=O)N1Cc2c(C(=O)OC(C)(C)C)ncn2-c2ccc(F)cc21 (stereo not drawn) | 13.3 nM | 0.63 | – | 68% | 0.75 | 8.8 mg/kg | > 30 mg/kg | 82% | –
CC(C)(C)OC(=O)c1ncn2c1CN(C(=O)N1CC3CCC(C1)N3)c1cc(Cl)ccc1-2 | 5.45 nM | 0.2 | 0.73 | – | 0.2 | > 50 mg/kg | – | – | –
CC(C)(C)OC(=O)c1ncn2c1CN(C(=O)N1CCN(C3CC3)CC1)c1cc(Cl)ccc1-2 | 5.39 nM | 0.76 | 0.42 | 24% | 0.75 | 12.5 mg/kg | > 30 mg/kg | – | inactive
C[C@@H]1CN(C(=O)N2Cc3c(C(=O)OC(C)(C)C)ncn3-c3ccc(Cl)cc32)CCN1 | 5.96 nM | 0.01 | 0.6 | 75% | 0 | 3.7 mg/kg | 27.5 mg/kg | 57% | –
CN1CCN(C(=O)N2Cc3c(C(=O)OC(C)(C)C)ncn3-c3ccc(Cl)cc32)CC1(C)C | 4.35 nM | 0.21 | 1.1 | 11% | 0.5 | 35.3 mg/kg | > 30 mg/kg | – | inactive
Cc1ccc2c(c1)N(C(=O)N1CCN[C@H](C)C1)Cc1c(C(=O)OC(C)(C)C)ncn1-2 | 5.47 nM | 0.19 | 0.8 | 51% | 0.1 | 2.7 mg/kg | 17.3 mg/kg | 59% | –
Cc1cccc2c1N(C(=O)N1C[C@@H](C)N(C)[C@@H](C)C1)Cc1c(C(=O)OC(C)(C)C)ncn1-2 | 470 nM | 0.48 | – | – | 0.33 | > 50 mg/kg | – | – | –

Source: ChEMBL document CHEMBL1132620, “Piperazine imidazo[1,5-a]quinoxaline ureas as high-affinity GABAA ligands of dual functionality” (J Med Chem, 1999)
